Laboratory results as given in ChEMBL document CHEMBL4376884, “Toward a Rational Design of Polyamine-Based Zinc-Chelating Agents for Cancer Therapies” (J Med Chem, 2020).
The source made the active and inactive calls. The rule behind the calls is not given here.

Legend:
[1] = test system: LN-229; assay: Antiproliferative activity against human LN229 cells assessed as reduction in cell viability at 10 uM incubated for 48 hrs by cell titer-glo assay; type: functional, cell-based
Method in brief: (§1)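 Cells plated and treated 24 h later with 10 µM compound for 48 h; viable cells quantified by CellTiter-Glo ATP luminescence. Expressed as percentage of viable cells relative to untreated; mean ± SD of three independent experiments, each in triplicate.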

[2] = species: Homo sapiens; assay: Antiproliferative activity against human UPN2 cells assessed as reduction in cell viability at 10 uM incubated for 48 hrs by cell titer-glo assay; type: functional, cell-based; method in brief: as §1
[3] = species: Homo sapiens; assay: Antiproliferative activity against human SKMG3 cells assessed as reduction in cell viability at 10 uM incubated for 48 hrs by cell titer-glo assay; type: functional, cell-based; method in brief: as §1
[4] = test system: MCF7; assay: Antiproliferative activity against human MCF7 cells assessed as reduction in cell viability at 10 uM incubated for 48 hrs by cell titer-glo assay; type: functional, cell-based; method in brief: as §1
[5] = test system: SW480; assay: Antiproliferative activity against human SW480 cells assessed as reduction in cell viability at 10 uM incubated for 48 hrs by cell titer-glo assay; type: functional, cell-based; method in brief: as §1
[6] = test system: PC-3; assay: Induction of cell morphological changes in human PC3 cells assessed as cell rounding at 10 uM incubated for 24 to 48 hrs by phase contrast microscopy; type: functional, cell-based
Method in brief: (§2)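 LN229 and PC3 cells exposed to 10 µM compound for the indicated time-points, then imaged live by phase-contrast microscopy for morphology.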

[7] = test system: LN-229; assay: Induction of cell morphological changes in human LN229 cells assessed as cell shrinkage at 10 uM incubated for 24 to 48 hrs by phase contrast microscopy; type: functional, cell-based; method in brief: as §2
[8] = test system: LN-229; assay: Antiproliferative activity against human LN229 cells assessed as reduction in cell viability incubated for 48 hrs by cell titer-glo assay; type: functional, cell-based; details: LN-229, 48 h
Method in brief: (§3)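 Dose-response: cells plated, treated 24 h later for 48 h, then ATP measured by CellTiter-Glo luminescence. IC50 given as mean ± SD from three independent experiments, each in triplicate. Fibroblasts came from individuals. Cells were kept in RPMI or DMEM with 10% heat-inactivated FBS and penicillin/streptomycin at 37 °C, 5% CO2.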

[9] = test system: MCF7; assay: Antiproliferative activity against human MCF7 cells assessed as reduction in cell viability incubated for 48 hrs by cell titer-glo assay; type: functional, cell-based; details: MCF7, 48 h; method in brief: as §3
[10] = test system: Jurkat; assay: Cell cycle arrest in human Jurkat cells assessed as decrease in cell accumulation at G2 phase at 10 uM incubated for 24 hrs by propidium iodide staining based flow cytometry analysis; type: functional
[11] = test system: LN-229; assay: Cell cycle arrest in human LN229 cells assessed as cell accumulation at G1 phase at 10 uM incubated for 24 hrs by propidium iodide staining based flow cytometry analysis relative to control; type: functional
[12] = test system: LN-229; assay: Cell cycle arrest in human LN229 cells assessed as cell accumulation at G2/M phase at 10 uM incubated for 48 hrs by propidium iodide staining based flow cytometry analysis relative to control; type: functional
[13] = test system: LN-229; assay: Induction of cellular senescence in human LN229 cells assessed as flattened cells at 10 uM incubated for 24 hrs by phase contrast microscopy; type: functional, cell-based
Method in brief: (§4)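 LN229 and PC3 cells, 12×10^4 per well in 6-well plates, treated with 10 µM compound for 24 h. Senescence-associated β-gal staining: fixed in 2% formaldehyde/0.2% glutaraldehyde for 10 min at RT, stained with 1 mg/mL X-gal at 37 °C for 24 h without CO2. Blue cells counted in at least 10 fields at 10x and given as percent of total; four independent experiments. Morphology viewed by phase contrast at ×100.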

[14] = test system: LN-229; assay: Induction of cellular senescence in human LN229 cells assessed as wider cells at 10 uM incubated for 24 hrs by phase contrast microscopy; type: functional, cell-based; method in brief: as §4
[15] = test system: LN-229; assay: Induction of cellular senescence in human LN229 cells assessed as cells with irregular shape at 10 uM incubated for 24 hrs by phase contrast microscopy; type: functional, cell-based; method in brief: as §4
[16] = test system: LN-229; assay: Induction of cellular senescence in human LN229 cells assessed as larger volume of cell at 10 uM incubated for 24 hrs by phase contrast microscopy; type: functional, cell-based; method in brief: as §4
[17] = test system: LN-229; assay: Induction of cellular senescence in human LN229 cells assessed as increase in nuclear size at 10 uM incubated for 24 hrs by phase contrast microscopy; type: functional, cell-based; method in brief: as §4
[18] = test system: PC-3; assay: Induction of cellular senescence in human PC3 cells assessed as flattened cells at 10 uM incubated for 24 hrs by phase contrast microscopy; type: functional, cell-based; method in brief: as §4
[19] = test system: PC-3; assay: Induction of cellular senescence in human PC3 cells assessed as wider cells at 10 uM incubated for 24 hrs by phase contrast microscopy; type: functional, cell-based; method in brief: as §4
[20] = test system: PC-3; assay: Induction of cellular senescence in human PC3 cells assessed as cells with irregular shape at 10 uM incubated for 24 hrs by phase contrast microscopy; type: functional, cell-based; method in brief: as §4
[21] = test system: PC-3; assay: Induction of cellular senescence in human PC3 cells assessed as larger volume of cell at 10 uM incubated for 24 hrs by phase contrast microscopy; type: functional, cell-based; method in brief: as §4
[22] = test system: PC-3; assay: Induction of apoptosis in human PC3 cells assessed as late apoptotic cells at 10 uM incubated for 72 hrs by annexin V-FITC and propidium iodide staining based flow cytometry analysis (reference value: 0.52 %); type: functional
[23] = test system: DNA; assay: Induction of DNA damage in human LN229 cells assessed as gammaH2AX phosphorylation at Ser139 residue at 10 uM incubated for 4 hrs by Flow cytometry analysis; type: cell-based
Method in brief: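 Z-138 and LN229 cells treated 4 h with 10 µM compound or 1 µM doxorubicin. Fixed in 3.7% formaldehyde on ice, permeabilized with 0.2% Triton X, stained with rabbit anti-pS139 H2A.X (1:400) and Alexa 555 secondary, then analysed by flow cytometry. Fold γH2AX fluorescence versus untreated; mean ± SD of three experiments.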

[24] = test system: PC-3; assay: Inhibition of colony formation in human PC3 cells at 10 uM incubated for 4 hrs by crystal violet staining based colony counting method; type: functional, cell-based
Method in brief: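 LN229 and PC3 cells treated for 4 h with compound (10 µM) or with etoposide (30 µM positive control), washed, trypsinized and replated at 3000 cells per 60-mm plate. Colonies grown 7–10 days, fixed and stained with 0.5% crystal violet in 70% ethanol, and counted. Reported as percent of control; four independent experiments, each in duplicate.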

[25] = test system: PC-3; assay: Antiproliferative activity against human PC3 cells assessed as reduction in cell viability at 10 uM incubated for 48 hrs in presence of Cu2+ ion by MTT assay; type: functional, cell-based
Method in brief: (§5)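 LN229 and PC3 cells plated, then 24 h later given 10 µM compound with or without 15 µM ZnCl2, CuCl2, FeCl2 or FeCl3 for 48 h. Medium replaced, MTT (12 mM solution) added for 4 h, formazan dissolved in DMSO, absorbance read at 540 nm. Percent viable versus untreated; mean ± SD of three experiments in triplicate.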

[26] = test system: PC-3; assay: Antiproliferative activity against human PC3 cells assessed as reduction in cell viability at 10 uM incubated for 48 hrs in presence of Fe2+ ion by MTT assay; type: functional, cell-based; method in brief: as §5
[27] = test system: PC-3; assay: Induction of apoptosis in human PC3 cells at 10 uM incubated for 24 to 48 hrs by annexin V-FITC and propidium iodide staining based flow cytometric analysis; type: functional, cell-based
[28] = Metal chelating activity assessed as Zn2+-compound complex formation at physiological pH 7.4 by quantum mechanical studies
Method in brief: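 Zn2+ complexes modelled by DFT, B3LYP, gas phase. Basis set def2-SV(P), with MDF10 Stuttgart-Dresden effective core potential for Zn and Grimme dispersion correction. Vibrational frequencies and zero-point correction computed for each minimum.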

SMILES	Activity [1]	Activity [2]	Activity [3]	Activity [4]	Activity [5]	Activity [6]	Activity [7]	IC50 [8]	IC50 [9]	Activity [10]	Activity [11]	Activity [12]	Activity [13]	Activity [14]	Activity [15]	Activity [16]	Activity [17]	Activity [18]	Activity [19]	Activity [20]	other results
c1ccc(CNCCN(CCNCc2ccccn2)Cc2ccc3ccccc3c2)nc1	Active	Active	Active	Active	Active	Active	Active	6.3 µM	3.19 µM	Active	63.1%	14.4%	Active	Active	Active	Active	Active	Active	Active	Active	Activity [21]: Active; Activity [22]: 11.68%; Activity [23]: inactive; inhibition [24]: inactive; Activity [25]: inactive; Activity [26]: Active; Activity [27]: Active; Activity [28]: > 99%
CN(CCNCc1ccccn1)CCNCc1ccccn1	Active	Active	Active	Active	Active	Active	Active	6.84 µM	3.13 µM	Active	62.1%	20.2%	Active	Active	Active	Active	Active	Active	Active	Active	Activity [21]: Active; Activity [22]: 12.63%; Activity [23]: inactive; inhibition [24]: inactive; Activity [25]: inactive; Activity [26]: Active; Activity [27]: Active; Activity [28]: > 99%
